Measurements as given in PMC11303703 (Scientific Reports, 2024).

Tests used:
P. falciparum W2 = settings: read-out: IC50 against P. falciparum W2; cultured malaria parasites; cited from earlier work
falcipain-2 = settings: read-out: IC50 against falcipain-2; cited from earlier work
[1] = DPPH radical scavenging assay; settings: 37 °C, 30 min, 517 nm, n = 3
Method in brief: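 Ethanolic DPPH (300 µM before mixing) was combined with test solution (0.5 mg/mL before mixing) and held at 37 °C for 30 min, then read at 517 nm. % radical scavenging was taken relative to a DMSO control. IC50 is the concentration removing 50% of the initial DPPH, fitted by kinetics software. N-acetyl-L-cysteine standard; 3 replicates.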

Cytotoxicity assay = assay type: cell-based; settings: human, HeLa cells
Method in brief: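 HeLa cells grown in DMEM with 5 mM L-glutamine, 10% FBS and penicillin/streptomycin/fungizone, then exposed to the test agent for 24 h in 96-well plates. A resazurin reagent was added and the resorufin formed by surviving cells was read by fluorescence (Ex 560/Em 590). Triplicate wells; emetine as positive control.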

HIV-1 IN = settings: by chelating the active site Mg2+ cofactor; cited from earlier work
T.b. brucei = assay: Trypanosoma brucei assay; assay type: cell-based; settings: 48 h, read-out: Antitrypanosomal IC50
Method in brief: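 In vitro T. b. brucei cultures in 96-well plates were exposed to the test agent for 48 h; the extract was screened at 25 µg/mL unless otherwise stated. Surviving parasites were counted by adding a resazurin reagent and reading resorufin fluorescence (Ex 560/Em 590). Pentamidine reference; triplicate wells; IC50 from dose-response data.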

Trypanosoma brucei = settings: cited from earlier work

For `O=C(O)c1c(O)ccc(O)c1O` [2,3,6-trihydroxy benzoic acid], the IC50 (P. falciparum W2) is given as 16.5 ± 0.47 µM and the IC50 (falcipain-2) is given as 35.4 ± 22.4 µM.

For `COC(=O)c1c(O)ccc(O)c1O` [2,3,6-trihydroxy methyl benzoate], the IC50 (P. falciparum W2) is listed as 13 ± 1.63 µM and the IC50 (falcipain-2) is listed as 6.09 ± 0.87 µM.

In the case of `CC(=O)N[C@@H](CS)C(=O)O` [N-acetyl-L-cysteine], the “Antioxidant IC50” value [1] is reported as 14.1 ± 0.1 µg/mL.

`CC[C@H]1CN2CCc3cc(OC)c(OC)cc3[C@@H]2C[C@@H]1C[C@H]1NCCc2cc(OC)c(OC)cc21` [emetine] gave an IC50 at 24 h (Cytotoxicity assay) of 0.045 ± 0.01 µM.

For `COC(=O)c1cc(O)c(O)c(O)c1` [methyl gallate, Methyl gallate], the “HIV-1 IN inhibition” value (HIV-1 IN) is given as “inhibits HIV-1 IN”.

`N=C(N)c1ccc(OCCCCCOc2ccc(C(=N)N)cc2)cc1` [pentamidine] gave an IC50 (T.b. brucei) of 0.000782 ± 6e-06 µM.

For epigallocatechin-3-gallate, the “activity against Trypanosoma brucei” value (Trypanosoma brucei) is listed as “active against Trypanosoma brucei”.
